Measured values as given in ChEMBL document CHEMBL2401717, “Synthesis and bioactive evaluation of novel hybrids of metronidazole and berberine as new type of antimicrobial agents and their transportation behavior by human serum albumin” (Bioorg Med Chem, 2013).
≈ marks a conversion by molar mass, not a printed value.

Experiments:
[1] = system: Pseudomonas aeruginosa; experiment: Antibacterial activity against Pseudomonas aeruginosa after 24 hrs by twofold broth dilution method; type: functional
Method in brief: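 Twofold broth dilution in 96-well microplates following NCCLS guidance; MIC read as the endpoint; tests run in triplicate.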

[2] = system: Shigella dysenteriae; experiment: Antibacterial activity against Shigella dysenteriae after 24 hrs by twofold broth dilution method; type: functional
Method in brief: (§1)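 MIC by NCCLS-recommended twofold broth microdilution, run in triplicate. Strains: B. subtilis ATCC6633, E. coli DH52, M. luteus ATCC4698, P. vulgaris ATCC6896, S. dysenteriae, S. aureus ATCC25923, MRSA N315, C. albicans ATCC76615, C. mycoderma. References were chloromycin, norfloxacin and berberine for bacteria, and fluconazole for fungi.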

[3] = system: Staphylococcus aureus; experiment: Antibacterial activity against Staphylococcus aureus ATCC 25923 after 24 hrs by twofold broth dilution method; type: functional; settings: ATCC 25923, 24 h; method in brief: as §1
[4] = system: Staphylococcus aureus; experiment: Antibacterial activity against methicillin-resistant Staphylococcus aureus N315 after 24 hrs by twofold broth dilution method; type: functional; settings: N315, 24 h; method in brief: as §1
[5] = system: Proteus vulgaris; experiment: Antibacterial activity against Proteus vulgaris after 24 hrs by twofold broth dilution method; type: functional; method in brief: as §1
[6] = system: Candida; experiment: Antifungal activity against Candida mycoderma after 24 hrs by twofold broth dilution method; type: functional; method in brief: as §1
[7] = system: Escherichia coli; experiment: Antibacterial activity against Escherichia coli DH52 after 24 hrs by twofold broth dilution method; type: functional; settings: DH52, 24 h; method in brief: as §1
[8] = system: Candida albicans; experiment: Antifungal activity against Candida albicans after 24 hrs by twofold broth dilution method; type: functional; method in brief: as §1
[9] = system: Bacillus subtilis; experiment: Antibacterial activity against Bacillus subtilis after 24 hrs by twofold broth dilution method; type: functional; method in brief: as §1
[10] = system: Micrococcus luteus; experiment: Antibacterial activity against Micrococcus luteus ATCC 4698 after 24 hrs by twofold broth dilution method; type: functional; settings: ATCC 4698, 24 h; method in brief: as §1
[11] = Stability of the compound at 30 to 80 degC after 30 mins by UV spectrophotometry; type: physicochemical; settings: 0.5 h
Method in brief: (§2)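 Stability followed by UV spectrometry across pH 6.5–8.5 and temperatures 30–80 °C.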

[12] = Stability of the compound at pH 6.5 to 8.5 after 30 mins by UV spectrophotometry; type: physicochemical; settings: buffer, pH 6.5, 0.5 h; method in brief: as §2
[13] = Solubility of the compound in phosphate buffer at pH 7.5 after 20 hrs by UV spectrophotometry; type: physicochemical
Method in brief: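 Phosphate buffer pH 7.5 added to solid; suspension sonicated 10 min, then shaken at room temperature for 20 h and centrifuged. Supernatant concentration read by UV absorbance against a regression calibration curve (278 and 340 nm).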

[14] = Octanol-water partition coefficient, log P of the compound after 24 hrs by UV-Vis spectrophotometry; type: physicochemical

Row | SMILES | MIC [1] [µg/mL] | MIC [2] [µg/mL] | MIC [3] [µg/mL] | MIC [4] [µg/mL] | MIC [5] [µg/mL] | MIC [6] [µg/mL] | MIC [7] [µg/mL] | MIC [8] [µg/mL] | MIC [9] [µg/mL] | MIC [10] [µg/mL] | Stability [11] | Stability [12] | solubility at 20 h [13] [µg/mL] | logP at 24 h [14]
1 | Cc1ncc([N+](=O)[O-])n1CCN(CCBr)Cc1ccc(F)cc1F | 64 (≈ 159 µM) | 32 (≈ 79.4 µM) | 64 (≈ 159 µM) | 16 (≈ 39.7 µM) | 128 (≈ 317 µM) | 128 (≈ 317 µM) | 32 (≈ 79.4 µM) | 128 (≈ 317 µM) | 256 (≈ 635 µM) | 128 (≈ 317 µM) | – | – | – | –
2 | COc1ccc2cc3[n+](cc2c1OCCN(CCn1cnc([N+](=O)[O-])c1)Cc1ccc(Cl)cc1)CCc1cc2c(cc1-3)OCO2.[Cl-] | 64 | 128 | 32 | 64 | 64 | 16 | 64 | 64 | 64 | 32 | Stable | Stable | 64.8 | 0.48
3 | O=[N+]([O-])c1cncn1CCN(CCBr)Cc1ccc(Cl)c(Cl)c1 | 16 (≈ 37.9 µM) | 8 (≈ 19 µM) | 32 (≈ 75.8 µM) | 32 (≈ 75.8 µM) | 32 (≈ 75.8 µM) | 128 (≈ 303 µM) | 16 (≈ 37.9 µM) | 16 (≈ 37.9 µM) | 32 (≈ 75.8 µM) | 128 (≈ 303 µM) | – | – | – | –
4 | COc1ccc2cc3[n+](cc2c1OCCN(CCn1cnc([N+](=O)[O-])c1)Cc1cccc(Cl)c1)CCc1cc2c(cc1-3)OCO2.[Cl-] | 64 | 256 | 8 | 32 | 64 | 32 | 32 | 16 | 32 | 64 | Stable | Stable | 50.8 | 0.57
5 | O=[N+]([O-])c1cncn1CCN(CCBr)Cc1ccc(F)cc1F | 8 (≈ 20.6 µM) | 8 (≈ 20.6 µM) | 32 (≈ 82.2 µM) | 32 (≈ 82.2 µM) | 16 (≈ 41.1 µM) | 4 (≈ 10.3 µM) | 32 (≈ 82.2 µM) | 16 (≈ 41.1 µM) | 64 (≈ 164 µM) | 16 (≈ 41.1 µM) | – | – | – | –
6 | O=[N+]([O-])c1cn(CCN(CCBr)Cc2cccc(Cl)c2)cn1 | 64 (≈ 165 µM) | 256 (≈ 660 µM) | 64 (≈ 165 µM) | 128 (≈ 330 µM) | 512 (≈ 1320 µM) | 128 (≈ 330 µM) | 128 (≈ 330 µM) | 128 (≈ 330 µM) | 64 (≈ 165 µM) | 64 (≈ 165 µM) | – | – | – | –
7 | O=[N+]([O-])c1cn(CCN(CCBr)Cc2ccccc2Cl)cn1 | 32 (≈ 82.5 µM) | 32 (≈ 82.5 µM) | 16 (≈ 41.3 µM) | 64 (≈ 165 µM) | 64 (≈ 165 µM) | 128 (≈ 330 µM) | 32 (≈ 82.5 µM) | 16 (≈ 41.3 µM) | 32 (≈ 82.5 µM) | 64 (≈ 165 µM) | – | – | – | –
8 | CCn1cc(C(=O)O)c(=O)c2cc(F)c(N3CCNCC3)cc21 [NORFLOXACIN] | 16 (≈ 50.1 µM) | 4 (≈ 12.5 µM) | 0.5 (≈ 1.57 µM) | 8 (≈ 25.1 µM) | 8 (≈ 25.1 µM) | – | 16 (≈ 50.1 µM) | – | 1 (≈ 3.13 µM) | 2 (≈ 6.26 µM) | – | – | – | –
9 | COc1ccc2cc3[n+](cc2c1OCCN(CCn1cncc1[N+](=O)[O-])Cc1ccc(Cl)c(Cl)c1)CCc1cc2c(cc1-3)OCO2.[Cl-] | 8 | 2 | 8 | 16 | 16 | 64 | 8 | 8 | 16 | 32 | Stable | Stable | 80.8 | 0.55
10 | O=[N+]([O-])c1cn(CCN(CCBr)Cc2ccc(F)cc2F)cn1 | 16 (≈ 41.1 µM) | 16 (≈ 41.1 µM) | 32 (≈ 82.2 µM) | 64 (≈ 164 µM) | 32 (≈ 82.2 µM) | 8 (≈ 20.6 µM) | 32 (≈ 82.2 µM) | 32 (≈ 82.2 µM) | 64 (≈ 164 µM) | 16 (≈ 41.1 µM) | – | – | – | –
11 | COc1ccc2cc3[n+](cc2c1OCCN(CCn1cnc([N+](=O)[O-])c1)Cc1ccc(F)cc1F)CCc1cc2c(cc1-3)OCO2.[Cl-] | 16 | 4 | 16 | 32 | 16 | 8 | 16 | 16 | 32 | 16 | Stable | Stable | 94 | 0.5
12 | O=[N+]([O-])c1cncn1CCN(CCBr)Cc1ccccc1Cl | 16 (≈ 41.3 µM) | 16 (≈ 41.3 µM) | 8 (≈ 20.6 µM) | 16 (≈ 41.3 µM) | 16 (≈ 41.3 µM) | 32 (≈ 82.5 µM) | 8 (≈ 20.6 µM) | 8 (≈ 20.6 µM) | 8 (≈ 20.6 µM) | 64 (≈ 165 µM) | – | – | – | –
